Experimental data published in ChEMBL document CHEMBL1122297, “Stereospecific synthesis of chiral metabolites of ifosfamide and their determination in the urine” (J Med Chem, 1983).

Tests used:
[1] = Portion of holoxan excreted in the form of the metabolite from 1500 mL of urine on day 9 was determined in embryonal rhabdomyosarcoma patients treated with ifosfamide; type: ADME, tissue-based; conditions: human, in vivo
How it was run: (§1)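 Patients received ifosfamide at 2 g per day for 10 days, and daily urine was collected. Urine from days 1 and 2 was dropped because it had been stored at room temperature. Solids were centrifuged off. Supernatant was examined by 31P NMR, and amounts were taken from the electronically integrated spectra.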

[2] = Portion of holoxan excreted in the form of the metabolite from 1600 mL of urine on day 10 was determined in embryonal rhabdomyosarcoma patients treated with ifosfamide; type: ADME, tissue-based; conditions: human, in vivo; how it was run: as §1
[3] = Portion of holoxan excreted in the form of the metabolite from 1700 mL of urine on day 5 was determined in embryonal rhabdomyosarcoma patients treated with ifosfamide; type: ADME, tissue-based; conditions: human, in vivo; how it was run: as §1
[4] = Portion of holoxan excreted in the form of the metabolite from 2310 mL of urine on day 4 was determined in embryonal rhabdomyosarcoma patients treated with ifosfamide; type: ADME, tissue-based; conditions: human, in vivo; how it was run: as §1
[5] = Quantity of the metabolite found in the urine of the embryonal rhabdomyosarcoma patients treated with ifosfamide from 1200 mL of urine tested on day 3; type: ADME, tissue-based; conditions: human; how it was run: as §1
[6] = Portion of holoxan excreted in the form of the metabolite from 1200 mL of urine on day 3 was determined in embryonal rhabdomyosarcoma patients treated with ifosfamide; type: ADME; conditions: human, in vivo; how it was run: as §1
[7] = Portion of holoxan excreted in the form of the metabolite from 1300 mL of urine on day 6 was determined in embryonal rhabdomyosarcoma patients treated with ifosfamide; type: ADME; conditions: human, in vivo; how it was run: as §1
[8] = Portion of holoxan excreted in the form of the metabolite from 1300 mL of urine on day 8 was determined in embryonal rhabdomyosarcoma patients treated with ifosfamide; type: ADME; conditions: human, in vivo; how it was run: as §1
[9] = Quantity of the metabolite found in the urine of the embryonal rhabdomyosarcoma patients treated with ifosfamide from 1200 mL of urine tested on day 7; type: ADME; conditions: human; how it was run: as §1
[10] = Quantity of the metabolite found in the urine of the embryonal rhabdomyosarcoma patients treated with ifosfamide from 1300 mL of urine tested on day 6; type: ADME; conditions: human; how it was run: as §1
[11] = Quantity of the metabolite found in the urine of the embryonal rhabdomyosarcoma patients treated with ifosfamide from 1300 mL of urine tested on day 8; type: ADME, tissue-based; conditions: human; how it was run: as §1
[12] = Quantity of the metabolite found in the urine of the embryonal rhabdomyosarcoma patients treated with ifosfamide from 1500 mL of urine tested on day 9; type: ADME; conditions: human; how it was run: as §1
[13] = Quantity of the metabolite found in the urine of the embryonal rhabdomyosarcoma patients treated with ifosfamide from 1600 mL of urine tested on day 10; type: ADME; conditions: human; how it was run: as §1
[14] = Quantity of the metabolite found in the urine of the embryonal rhabdomyosarcoma patients treated with ifosfamide from 1700 mL of urine tested on day 5; type: ADME; conditions: human; how it was run: as §1
[15] = Quantity of the metabolite found in the urine of the embryonal rhabdomyosarcoma patients treated with ifosfamide from 2310 mL of urine tested on day 4; type: ADME; conditions: human; how it was run: as §1
[16] = Portion of holoxan excreted in the form of the metabolite from 1200 mL of urine on day 7 was determined in embryonal rhabdomyosarcoma patients treated with ifosfamide; type: ADME; conditions: human, in vivo; how it was run: as §1
[17] = Active metabolite of ifosfamide determined in humans; A-Active; type: ADME; conditions: human
[18] = Metabolite of ifosfamide determined in urine; NF-Not found; type: ADME, tissue-based; conditions: human
[19] = Percent ratio of the enantiomeric form (+)R extracted from the urine of alveolar rhabdomyosarcoma patients was determined; type: ADME, tissue-based; conditions: human
How it was run: (§2)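 Patients were dosed with ifosfamide at 2 g per day for 10 days. Solids were centrifuged out of the urine. The supernatant was extracted with chloroform and with ethyl acetate before the enantiomeric composition was determined, because signals of parent drug and metabolite overlapped in crude concentrated urine.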

[20] = Percent ratio of the enantiomeric form (-)S extracted from the urine of alveolar rhabdomyosarcoma patients was determined; type: ADME, tissue-based; conditions: human; how it was run: as §2
[21] = Percent ratio of the enantiomeric form (-)S extracted from the urine of embryonal rhabdomyosarcoma patients was determined; type: ADME, tissue-based; conditions: human; how it was run: as §2
[22] = Percent ratio of the enantiomeric form (+)R extracted from the urine of embryonal rhabdomyosarcoma patients was determined; type: ADME; conditions: human; how it was run: as §2

Row | Structure (SMILES) | Excretion [1] | Excretion [2] | Excretion [3] | Excretion [4] | Quantity [5] | Excretion [6] | Excretion [7] | Excretion [8] | Quantity [9] | Quantity [10] | Quantity [11] | Quantity [12] | Quantity [13] | Quantity [14] | Quantity [15] | Excretion [16] | Activity [17] | Activity [18] | Extraction [19] | Extraction [20] | further results
1 | O=C1CCOP(=O)(NCCCl)N1CCCl (stereo not drawn) [4-KETOIFOSFAMIDE] | 100% | 61% | 40.2% | 65.5% | 44 mg | 39.8% | 91.5% | 61.7% | 84 mg | 136 mg | 78 mg | 24 mg | 66 mg | 81 mg | 34 mg | 74% |  |  |  |  | 
2 | O=P(O)(NCCCl)NCCCl [PALIFOSFAMIDE] |  |  |  |  |  |  |  |  |  |  |  |  |  |  |  |  | Active | Not found |  |  | 
3 | O=P1(NCCCl)NCCCO1 (stereo not drawn) | 100% | 61% | 40.2% | 65.5% | 198 mg | 39.8% | 91.5% | 61.7% | 348 mg | 434 mg | 338 mg | 310 mg | 320 mg | 258 mg | 432 mg | 74% |  |  | 72% | 28% | Extraction [21]: 55%; Extraction [22]: 45%
4 | O=C(O)CCOP(=O)(NCCCl)NCCCl | 100% | 61% | 40.2% | 65.5% | 70 mg | 39.8% | 91.5% | 61.7% | 312 mg | 348 mg | 56 mg | 186 mg | 130 mg | 70 mg | 62 mg | 74% |  |  |  |  | 
5 | NP1(=O)OCCCN1CCCl (stereo not drawn) | 100% | 61% | 40.2% | 65.5% | 64 mg | 39.8% | 91.5% | 61.7% | 180 mg | 243 mg | 130 mg | 231 mg | 160 mg | 95 mg | 163 mg | 74% |  |  | 13% | 87% | Extraction [21]: 73%; Extraction [22]: 27%
6 | O=P1(NCCCl)OCCCN1CCCl (stereo not drawn) [IFOSFAMIDE] | 100% | 61% | 40.2% | 65.5% | 348 mg | 39.8% | 91.5% | 61.7% | 432 mg | 500 mg | 494 mg | 1100 mg | 421 mg | 200 mg | 442 mg | 74% |  |  | 57% | 43% | Extraction [21]: 45%; Extraction [22]: 55%
7 | O=CCCOP(=O)(NCCCl)NCCCl |  |  |  |  |  |  |  |  |  |  |  |  |  |  |  |  | Active | Not found |  |  | 
8 | O=P1(NCCCl)OCCC(O)N1CCCl (stereo not drawn) [ALDOIFOSFAMIDE] |  |  |  |  |  |  |  |  |  |  |  |  |  |  |  |  | Active | Not found |  |  | 
